Results on 2 compounds are retold here after ChEMBL document CHEMBL4359864, “The synthesis and in vitro biological evaluation of novel fluorinated tetrahydrobenzo[j]phenanthridine-7,12-diones against Mycobacterium tuberculosis” (Eur J Med Chem, 2019).

In brackets after ≈: the same amount, converted by molar mass. Activity calls are given as the source filed them.

One may read the IC50 as the concentration that gives 50% inhibition. One may read the MIC90 as the lowest concentration that inhibits either 90% of growth or 90% of the strains tested, depending on the study.

Data set [1] deals with Mycobacterium tuberculosis. Put plainly: Antimycobacterial activity against Mycobacterium tuberculosis H37Ra lux incubated for 7 days by luminometric assay. It counts as functional, organism-based. Particulars: 168 h. Put shortly: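 Twofold serial dilutions in 7H9/OADC/glycerol, in triplicate, inoculated with a suspension of 10.000 RLU per mL. After 7 days, n-decanal (1% v/v in ethanol) was added and luminescence read. IC50 and MIC (90% growth reduction) were derived from the mean of triplicates.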

In data set [2] the test system is Enterococcus faecium. Briefly: Antibacterial activity against Enterococcus faecium ATCC 19434 incubated for 24 hrs by resazurin dye based fluorimetric assay. As to conditions: ATCC 19434, 24 h. It counts as functional, organism-based. Put shortly: (§1)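 Resazurin microtiter assay: compounds from 10 mM DMSO stock, twofold serial dilutions from 64 µM final in growth medium, in triplicate. Inoculum from frozen glycerol stocks. Exposure 24 h, or 7 days for Mtb H37Ra (7H9 + 0.5% glycerol + 10% OADC). Then 0.01% resazurin was added and plates were incubated at 37°C until pink. Fluorescence read at ex 550/em 590 nm; mean of triplicates.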
A general note: Alamar Blue is a resazurin reagent that responds to reducing activity.

Data set [3] is described as follows: Genotoxicity in Salmonella typhimurium TA104 harboring with pr1 assessed as S/N ratio at 1 to 100 uM measured for 4 hrs with 5 mins interval in presence of rat liver S9 fraction by luminescence based assay. In kind it is toxicity, subcellular. Particulars: salmonella enterica subsp. enterica serovar typhimurium, s9, 4 h. An outline of the steps: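 VITOTOX test. Genox (recN2-4) and Cytox (pr1) S. typhimurium TA104 strains were diluted 250-fold and grown in 869 medium for 16 h at 36°C with shaking, then diluted 10-fold and grown 1 h more. Compounds tested at 1, 10 and 100 µM, with or without rat liver S9-mix. Luminescence read for 4 h at 5-min intervals. S/N thresholds: Genox >1.5 genotoxic; Cytox <0.8 toxic, >1.5 luminescence artefact.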

Data set [4] has as its target T1, UGT (Homo sapiens, UniProt O60656+O75310+O75795+P06133+P0DTE4+P0DTE5+P16662+P19224+P22309+P22310+P35503+P35504+P36537+P54855+Q6UWM9+Q9BY64+Q9HAW7+Q9HAW8+Q9HAW9). Put plainly: Microsomal stability in human liver microsomes assessed as UGT-mediated metabolism by measuring compound remaining at 5 uM and measured for 15 mins in presence of UDPGA by UPLC-MS/MS analysis (reference value: 100%). It counts as ADME. As to conditions: read-out: Stability. Put shortly: (§2)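 Compound at 5 µM with 0.5 mg/mL liver microsomes in PBS. Phase I was started with 1 mM NADPH; phase II used 2 mM UDPGA. Diclofenac served as reference. Samples taken at 0, 15, 30 and 60 min were quenched in ice-cold acetonitrile, centrifuged at 4°C and analysed by LC-MS. Mean of at least two replicates ± SD.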
(In general: Liver microsomes are vesicles of endoplasmic reticulum, rich in cytochrome P450 enzymes.)

Data set [5] relates to CYP450. Briefly: Microsomal stability in mouse liver microsomes assessed as CYP450-mediated metabolism by measuring compound remaining at 5 uM and measured for 30 mins in presence of NADPH by UPLC-MS/MS analysis (reference value: 100%). Particulars: read-out: Stability. In kind it is ADME. An outline of the steps: as §2
The test system of data set [6] is Staphylococcus aureus. Briefly: Antibacterial activity against Staphylococcus aureus ATCC 6538 incubated for 24 hrs by resazurin dye based fluorimetric assay. Particulars: ATCC 6538, 24 h. It counts as functional, organism-based. An outline of the steps:
as §1

The test system of data set [7] is CYP450. Briefly: Microsomal stability in mouse liver microsomes assessed as CYP450-mediated metabolism by measuring compound remaining at 5 uM and measured for 15 mins in presence of NADPH by UPLC-MS/MS analysis (reference value: 100%). It counts as ADME. As to conditions: read-out: Stability. An outline of the steps: as §2
Data set [8] addresses T1, UGT. Put plainly: Microsomal stability in human liver microsomes assessed as UGT-mediated metabolism by measuring compound remaining at 5 uM and measured for 30 mins in presence of UDPGA by UPLC-MS/MS analysis (reference value: 100%). It counts as ADME. Particulars: read-out: Stability. Put shortly:
as §2

In data set [9] the target is CYP450 (Homo sapiens, UniProt P04798+P05177+P05181+P08684+P10632+P10635+P11509+P11712+P13584+P20813+P20815+P20853+P24462+P24903+P33260+P33261+P51589+P78329+P98187+Q02928+Q08477+Q16678+Q16696+Q5TCH4+Q6VVX0+Q7Z449+Q8TAV3+Q96SQ9+Q9HB55). Put plainly: Microsomal stability in human liver microsomes assessed as CYP450-mediated metabolism by measuring compound remaining at 5 uM and measured for 15 mins in presence of NADPH by UPLC-MS/MS analysis (reference value: 100%). As to conditions: read-out: Stability. In kind it is ADME. Put shortly: as §2

Data set [10] has as its system Mycobacterium tuberculosis. Put plainly: Antibacterial activity against Mycobacterium tuberculosis H37Ra ATCC 25177 incubated for 7 days by resazurin dye based fluorimetric assay. It counts as functional, organism-based. Particulars: H37Ra ATCC 25177, 168 h. Put shortly:
as §1

Data set [11] has as its system Mycobacterium tuberculosis. Briefly: Antimycobacterial activity against Mycobacterium tuberculosis H37Ra lux infected in mouse J774A.1 cells assessed as reduction in intracellular mycobacterial replication at 10.0 uM incubated for 24 to 72 hrs by luminometric assay relative to control. In kind it is functional. On the set-up: scale not given: the % may be the effect or the level left. An outline of the steps:
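J774A.1 cells were infected at MOI 10 for 2 h at 37°C. Extracellular bacteria were killed with 100 µg/mL gentamicin for 1 h, then cells were washed and treated. At 24, 48 and 72 h, cells were lysed with 1% Triton X-100 and n-decanal was added to the lysate. Luminescence (RLU) reported as mean of triplicates ± SD.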

The subject of data set [12] is Klebsiella pneumoniae. Put plainly: Antibacterial activity against Klebsiella pneumoniae ATCC 13883 incubated for 24 hrs by resazurin dye based fluorimetric assay. It counts as functional, organism-based. Particulars: ATCC 13883, 24 h. An outline of the steps:
as §1

The subject of data set [13] is Mycobacterium tuberculosis. Briefly: Induction of ROS generation in Mycobacterium tuberculosis H37Ra ATCC 25177 assessed as increase in superoxide radicals incubated with CMH probe for 50 mins followed by compound addition and measured for 3 to 48 hrs by EPR analysis. It counts as functional. An outline of the steps:
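Mtb H37Ra cultures were exposed to compound, rifampicin or moxifloxacin (2 x MIC), alongside untreated controls. Samples were measured by EPR at 3, 6, 24 and 48 h. Spectra were simulated and double-integrated (aN = 1.58 mT) and converted to absolute CMH radical concentration by calibration. Mean of at least three replicates ± SD; two-way ANOVA with Tukey test.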

On to `O=C1C2=C(C(=O)c3c1cnc1ccccc31)C1CCC2C1` (configuration not stated), for which the 50% inhibitory concentration (IC50) in data set [1] was 1.28 µM; in data set [2], 32 to 64 µM; in data set [6], 32 to 64 µM; in data set [10], 1 to 2 µM; in data set [12], over 64 µM. The same compound gave an MIC90 in data set [1] of 6.33 µM (≈ 1.74 µg/mL). Also, the Ratio result in data set [3] is listed as “>= 0.8”. Further, the remaining at 0.25 h, 5 µM worked out at 83% in [4], 100% in data set [7] and 100% in data set [9]. Also, the remaining at 0.5 h, 5 µM in [5] was found to be 100%; in data set [8] it was 76%. Moreover, in data set [11], the Activity worked out at 84.14%.

Turning to `O=C1C2=C(C(=O)c3c1cnc1c(F)cccc31)C1CCC2C1` (configuration not stated), the IC50 in data set [1] was 1.54 µM; in [2], over 64 µM; in data set [6] it was over 32 µM; in [10] it was 1 to 2 µM; in data set [12] it was over 64 µM. For the same compound, the MIC90 in data set [1] stood at 4.43 µM (≈ 1.3 µg/mL). The “fold change (FC)” value in data set [13] worked out at 2.85. Also, the Ratio result in data set [3] is given as “>= 0.8”. Moreover, the remaining at 0.25 h, 5 µM came out at 78% in data set [4], 100% in data set [7] and 100% in data set [9]. Besides, the remaining at 0.5 h, 5 µM in [5] was 100%; in data set [8] it was 71%. For the same compound, the outcome in data set [11] was inactive.
